The values that follow come from ChEMBL document CHEMBL1133727, “Structure-activity relationships in a series of bisquaternary bisphthalimidine derivatives modulating the muscarinic M(2)-receptor allosterically” (J Med Chem, 2000).

Data set [1] in a line: Partition coefficient (logP). Format: physicochemical. As to conditions: octanol/water.
Data set [2] concerns the target T1, Muscarinic acetylcholine receptor M2 (Sus scrofa, UniProt P06199).
T1 sequence (P06199 whole entry): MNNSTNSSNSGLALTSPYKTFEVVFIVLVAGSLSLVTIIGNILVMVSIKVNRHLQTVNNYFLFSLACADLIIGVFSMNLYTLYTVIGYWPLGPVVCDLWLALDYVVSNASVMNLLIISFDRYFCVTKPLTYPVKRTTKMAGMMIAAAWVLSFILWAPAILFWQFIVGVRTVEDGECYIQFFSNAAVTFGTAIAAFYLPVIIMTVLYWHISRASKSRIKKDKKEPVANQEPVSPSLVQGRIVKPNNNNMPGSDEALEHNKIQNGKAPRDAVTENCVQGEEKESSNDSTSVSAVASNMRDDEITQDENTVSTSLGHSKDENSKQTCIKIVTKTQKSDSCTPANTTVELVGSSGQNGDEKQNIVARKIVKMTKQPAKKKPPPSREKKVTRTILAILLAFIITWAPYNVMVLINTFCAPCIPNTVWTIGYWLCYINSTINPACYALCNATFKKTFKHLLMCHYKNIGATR
In words: Inhibition of [3H]- N-methyl-scopolamine ([3H]NMS) dissociation from porcine cardiac M2-receptors. As to conditions: read-out: Log 1/EC50 (converted). The method, boiled down: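 Porcine heart ventricular myocardium homogenate, stored at −80 °C. Membranes preincubated 30 min with [3H]NMS in 3 mM MgHPO4, 50 mM Tris, pH 7.3, 37 °C. Dissociation started with 1 µM atropine, with or without test compound. Bound ligand collected by filtration and counted by liquid scintillation. Monoexponential fit gave apparent k−1; EC50 for k−1 reduced to 50% of control, from four-parameter logistic fit.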

SMILES strings stand for the structures.

The logP is the decadic logarithm of the partition coefficient of the neutral form, usually between octanol and water. A high value points to a more lipophilic compound. Consider `CCOC1c2ccccc2C(=O)N1CCC[N+](C)(C)CCCCCC[N+](C)(C)CCCN1C(=O)c2ccccc2C1OCC` (centres undefined), for which the logP in data set [1] came out at 2.07. In addition, in data set [2], the EC50 was 2290 nM.

`C[N+](C)(CCCCCC[N+](C)(C)CCCN1C(=O)c2ccccc2C1=O)CCCN1C(=O)c2ccccc2C1=O`: the logP in data set [1] came out at 1.46. Further, in data set [2], the EC50 was 1410 nM.

`C[N+](C)(CCCCCC[N+](C)(C)CCCN1Cc2ccccc2C1=O)CCCN1Cc2ccccc2C1=O` yielded a logP in data set [1] of 1.55. Also, the EC50 in data set [2] is 2000 nM.

`C[N+](C)(CCCCCC[N+](C)(C)CCCN1C(=O)c2ccccc2C1O)CCCN1C(=O)c2ccccc2C1O` (centres undefined) came in with a logP in data set [1] of 1.45. The EC50 in data set [2] is 6030 nM.

Regarding `C[N+](C)(CCCCCC[N+](C)(C)CCCN1C(=O)c2ccccc2C1Cc1ccccc1)CCCN1C(=O)c2ccccc2C1Cc1ccccc1` (centres undefined), the lipophilicity (logP) in data set [1] was 3.65. In addition, the EC50 in data set [2] is 1000 nM.

In data set [1], `C[N+](C)(CCCCCC[N+](C)(C)CCCN1C(=O)c2ccccc2/C1=C\c1ccccc1)CCCN1C(=O)c2ccccc2/C1=C\c1ccccc1` yielded a logP of 2.96. Besides, the EC50 in data set [2] was 70.8 nM.

As for `COC1c2ccccc2C(=O)N1CCC[N+](C)(C)CCCCCC[N+](C)(C)CCCN1C(=O)c2ccccc2C1OC` (centres undefined), the logP in data set [1] is 1.72. The EC50 in data set [2] is 6760 nM.

Take `C[N+](C)(CCCCCC[N+](C)(C)CCCN1C(=O)c2ccccc2/C1=C/c1ccccc1)CCCN1C(=O)c2ccccc2/C1=C/c1ccccc1`: in data set [1], the logP is 2.96. Further, the EC50 in data set [2] was 85.1 nM.

For `CC(C)OC1c2ccccc2C(=O)N1CCC[N+](C)(C)CCCCCC[N+](C)(C)CCCN1C(=O)c2ccccc2C1OC(C)C` (centres undefined), the logP in data set [1] was 2.48. Besides, the EC50 in data set [2] is 1580 nM.

Turning to `CC(C)SC1c2ccccc2C(=O)N1CCC[N+](C)(C)CCCCCC[N+](C)(C)CCCN1C(=O)c2ccccc2C1SC(C)C` (centres undefined), the logP in data set [1] is 2.92. Further, in data set [2], the EC50 was 1260 nM.

For the compound `C[N+](C)(CCCCCC[N+](C)(C)CCCN1C(=O)c2ccccc2/C1=C\c1ccccc1)CCCN1C(=O)c2ccccc2/C1=C/c1ccccc1`, the logP in data set [1] came to 2.96. For the same compound, in data set [2], the EC50 was 66.1 nM.

The compound `C[N+](C)(CCCCCC[N+](C)(C)CCCN1C(=O)c2ccccc2C1c1ccccc1)CCCN1C(=O)c2ccccc2C1c1ccccc1` (centres undefined) gave a logP in data set [1] of 3.4. In addition, the EC50 in data set [2] was 794 nM.
